Measured values as given in PMC10247892 (Biomedicine & Pharmacotherapy, 2023).
“Also recorded” adds a separate entry of the source.

Assays:
Calu-3 cells = test: Lipidomic analysis of Calu-3 cells after MβCD treatment; assay type: cell-based; conditions: increasing concentrations, 2 h
Method in brief: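 Calu-3 cells were seeded at 3 million/well and treated with 0, 0.6 or 2.5 mM test compound for 2 h at 37 °C and 5 % CO2. Plasma membrane lipid composition was then measured by lipidomics.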

[1] = molecular target: SARS-CoV-2 3CL main protease (MBP-tagged) (Severe acute respiratory syndrome coronavirus 2, UniProt P0DTD1); assay type: biochemical; conditions: increasing concentrations
[2] = system: SARS-CoV-2 NanoLuc replicative competent reporter virus; design: species or system golden Syrian hamsters; conditions: hamster, in vivo

Methyl-β-cyclodextrin [MβCD]
Effect on phosphatidylcholine (in words) (Calu-3 cells): did not affect phosphatidylcholine
Inhibition of M^pro activity (in words) [1]: did not show activity
Nanoluciferase signal in nasal turbinates and lungs (in words) [2]: no nanoluciferase signal was detected; also recorded: no sign of infection was detected
